# FXIa inh = human FXIa protease inhibitors, primary screen, biochemical, 1536-well; AID 798, 2007; actives 0.14% (n = 220,000); inhibition, % at 5 µM; Coagulation factor XI (Homo sapiens), P03951; purified FXIa, Boc-Glu-Ala-Arg-AMC fluorogenic substrate;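 active means inhibition of at least 40%; inactive means inhibition below 40%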;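 further: fluorescence of freed AMC excited at 355 nm; 0% = enzyme without compound and 100% = no enzyme blank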
# m-calpain inh = inhibitors of pig calpain II, primary screen, biochemical, fluorogenic peptide substrate, 1536-well | purified calpain II, 30 min | AID 1236, 2008 | inhibition, % at 16 µM | actives 0.37% (n = 220,000);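 active means inhibition above about 50%, limit read from the data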
# thrombin 1536 = human alpha-thrombin inhibitors, primary screen, counter-screen for coagulation protease inhibitor project, biochemical, 1536-well, fluorogenic AMC substrate; actives 0.26% (n = 220,000); inhibition, % at 5 µM; Boc-VPR-AMC fluorogenic substrate cleavage; AID 1046, 2008;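 active means inhibition at or above 40%; inactive means inhibition below 40%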;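 further: 0% = enzyme with no compound and 100% = wells without enzyme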
#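 Material: human alpha-thrombin protein; Also added: Boc-VPR-AMC substrate, 15 µM final; Timing: enzyme reaction carried out at room temperature; Signal: fluorescence, ex 355 nm, em 460 nm; Measure: % inhibition of thrombin; Controls: enzyme without compound as high, wells lacking enzyme as low.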
# FXIIa inh 1536 = human FXIIa protease inhibitors, primary screen, biochemical, 1536-well. purified FXIIa, Boc-QGR-AMC fluorogenic substrate, 2 h. inhibition, % at 5 µM. actives 0.3% (n = 220,000). AID 800, 2007; in the data active means inhibition above about 40%;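 further: 0% = enzyme with no compound and 100% = blank without enzyme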
# hK5 inh = human KLK5 protease inhibitors, primary screen, biochemical, 1536-well | Kallikrein-5 (Homo sapiens), Q9Y337 | recombinant hK5, fluorogenic AMC substrate cleavage | inhibition, % at 5 µM | actives 0.59% (n = 210,000) | AID 873, 2007;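 active means inhibition of 40% or more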;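 further: 0% = enzyme controls without compound and 100% = no-enzyme blanks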
# Target sequence (Q9Y337 67-293 limits assumed): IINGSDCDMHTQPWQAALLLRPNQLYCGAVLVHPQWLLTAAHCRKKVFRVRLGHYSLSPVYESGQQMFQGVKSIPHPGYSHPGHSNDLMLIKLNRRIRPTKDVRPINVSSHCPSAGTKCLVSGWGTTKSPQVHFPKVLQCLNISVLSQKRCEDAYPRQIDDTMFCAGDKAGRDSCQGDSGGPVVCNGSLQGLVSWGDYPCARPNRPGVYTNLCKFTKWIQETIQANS
# Numbers without * were called inactive; · = no result given. Shown are actives, neighbours in structure and some others; about 1.4% of the full set was active somewhere.
SMILES,FXIa inh,m-calpain inh,thrombin 1536,FXIIa inh 1536,hK5 inh
COc1ccc(-c2coc3cc(O)ccc3c2=O)cc1OC,2.1,-235.0,6.7,25.8,43.0*
CCn1c(=S)[nH]c2nc3c(cc2c1=O)CCCC3,9.7,9.3,32.8,13.6,88.4*
Cc1nc(C)c(NC(=O)N2CCc3ccccc32)cc1NC(=O)N1CCc2ccccc21,3.2,-57.3,22.3,-1.1,75.7*
COc1ccc(/C=N/Nc2nc(Nc3ccccc3)nc(N3CCCCC3)n2)cc1OC,6.0,-109.2,-5.8,12.7,-0.1
CCCCN(CC(=O)NCc1ccc(F)cc1)C(=O)c1ccco1,1.6,17.1,14.4,11.8,26.0
CCn1nc(C(=O)OCC(=O)c2c[nH]c3ccccc23)c2ccccc2c1=O,2.3,55.9*,2.1,11.3,-7.4
COc1ccc(C2C(C(=O)Nc3ccccc3OC)=C(C)Nc3ncnn32)cc1 (configuration not stated),20.3,-21.0,25.0,106.7*,45.4*
Cc1ccc(NC(=O)COC(=O)CCc2ccc(S(=O)(=O)N3CCOCC3)cc2)cc1C,-2.5,-22.0,0.5,7.7,2.0
Cc1ccc(NC2OC(CO)C(O)C2O)cc1[N+](=O)[O-] (configuration not stated),11.1,84.9*,1.0,19.1,-3.5
COc1ccc(C2CC(c3c(-c4ccccc4)c4cc(Cl)ccc4[nH]c3=O)=NN2S(C)(=O)=O)cc1 (configuration not stated),-4.1,-58.5,-1.1,12.2,-3.4
COc1cc(C(=O)O/N=C2\C=CC(=O)C=C2C)cc(OC)c1OC,7.5,7.0,-0.1,41.0*,5.1
CN(C)C(=O)CSc1nnc(-c2ccc(F)cc2)c2ccccc12,3.0,-10.4,-1.5,9.5,-1.5
Cc1cc(N2C(=O)CC(Cc3ccc(Cl)cc3)C2=O)no1 (configuration not stated),-2.8,-22.3,4.6,18.3,40.3*
CCCn1c(SCC(=O)Nc2ccccc2N2CCCCC2)nc2c1c(=O)n(C)c(=O)n2C,-6.6,3.9,-6.3,-2.6,-2.5
COc1ccc2c(c1)OCC1=C2CCC2(C)C(=O)CC=C12 (configuration not stated),16.6,-333.0,2.8,26.1,-20.8
O=C(c1cn[nH]c1)N1CCc2c([nH]c3ccccc23)C1c1c(F)cccc1Cl (configuration not stated),0.3,-22.6,2.2,14.8,75.1*
CCOC(=O)C(C(=O)NCc1cccc(OC)c1)c1ncc(C(F)(F)F)cc1Cl (configuration not stated),19.0,25.2,24.7,44.7*,36.2
O=C1N=C(c2ccccc2)S/C1=C\c1cccs1,34.6,-89.3,61.3*,36.3,2.0
CCC(=O)Nc1cc2c(cc1C(=O)c1ccccc1)OCCO2,-3.6,-6.6,-5.8,1.9,-5.5
CCc1cc2c3c(c1)C(C)CC(C)(C)N3C(=O)/C2=C1\SC(=O)NC1=O (configuration not stated),-3.8,56.9*,-1.5,5.7,18.1
S=C1NC2=C(C(c3ccc(Br)cc3)N1)N1CCC2CC1 (configuration not stated),3.1,15.7,20.4,22.7,75.6*
CCN1CCN(C2=CC3=CC(=C(C#N)C#N)CCC3CC2)CC1 (configuration not stated),10.4,60.6*,14.7,17.2,6.1
CCOC(=O)c1cccc(NC(=O)CCS(=O)(=O)c2ccc(Br)s2)c1,-5.6,-31.5,5.8,6.8,20.9
COC(=O)c1c(NC(=O)COC(=O)Cn2cnc3ccccc32)sc(C)c1C,43.6*,-2.7,11.9,15.0,37.3
CC(=O)c1c(NCc2ccccc2)nc(=O)n(-c2ccccc2)c1C,2.3,18.6,11.2,11.5,70.0*
SMILES,FXIa inh,m-calpain inh,thrombin 1536,FXIIa inh 1536,hK5 inh
CC(C)Cc1cc(C(=O)NCCN2CCOCC2)no1,4.9,1.8,22.8,0.4,44.2*
CC(C)(C)c1ccc(OC(=O)Nc2ccc(O)c(C(=O)O)c2)cc1,1.0,-74.5,1.7,5.4,-2.8
Cc1ccc(S(=O)(=O)Nc2ccc(S(=O)(=O)Nc3cc(C)nc(C)n3)cc2)cc1,1.3,-6.0,·,7.8,-1.1
CC(C)Cc1cc(C(=O)NCc2cccnc2)no1,5.4,-40.5,-2.0,15.7,-15.3
CCCCSc1nnc(-c2ccc(C)cc2)c2ccccc12,1.1,52.5*,-9.7,-2.3,-15.2
CC1(CCc2ccccc2)NC(=O)N(CC(=O)Nc2ccc3c(c2)OCCO3)C1=O (configuration not stated),-6.0,29.7,-22.2,6.4,-1.1
Cc1ccc(Cn2c(=N)c(C(=O)NCc3ccco3)cc3c(=O)n4ccccc4nc32)cc1,12.6,-182.8,19.9,19.0,40.9*
CCOc1cc(CNc2ccc(O)cc2)cc(Br)c1OCc1ccccc1F,22.4,73.3*,-0.6,28.0,-15.9
Cc1ccc(S(=O)(=O)NCC(=O)N2CCC(C)CC2)cc1,-8.6,-4.5,-7.6,4.7,-2.8
Cc1sc2nc(SCC(=O)NCc3ccco3)n(CCc3ccccc3)c(=O)c2c1C,1.2,-23.2,-4.6,8.4,-1.0
O=C(CCCN1C(=O)CCC1=O)Nc1ccccc1F,2.8,-23.5,4.9,12.8,2.5
C/C(Cc1ccccc1)=N\NC(=O)CNC(=O)c1ccc(Cl)cc1Cl,12.1,14.6,3.5,86.4*,78.0*
CSc1ccccc1NC(=O)COc1ccccc1C,-5.5,69.0*,-4.3,3.5,-1.6
Cc1ccc(C)c(SCC(=O)OCC(=O)Nc2ccc(S(=O)(=O)N3CCOCC3)cc2)c1,5.0,26.6,49.6*,9.7,-3.7
CSc1nc2cc3c(cc2n1C(=O)c1ccc(C)cc1)OCCO3,67.4*,-37.9,87.7*,14.8,25.6
CC(=O)c1sc(C(=O)O)c(-c2ccco2)c1-c1ccco1,4.3,-1.4,-1.6,6.9,0.6
O=C(NC(=S)Nc1ccc(S(=O)(=O)Nc2nccs2)cc1)c1ccccc1F,27.6,20.8,18.5,77.0*,9.5
C/C(Cc1ccccc1)=N\NC(=O)CNC(=O)/C=C\c1ccccc1,50.8*,8.3,10.1,23.9,112.6*
O=C1NC(=Nc2cccc(O)c2)S/C1=C\c1cccnc1,29.2,15.9,22.8,19.3,65.9*
CSc1ccc(/C=C/C(=O)c2ccc(NC(=O)C(C)C)cc2)cc1,-2.3,2.3,-4.8,1.2,-3.6
Cc1ccc(NC(=O)Nc2ccccc2CC[N+](=O)[O-])cc1,-2.6,11.9,-7.7,-9.8,-7.6
Cc1ccc([N+](=O)[O-])cc1S(=O)(=O)Nc1ccccn1,-5.6,-4.2,-1.2,6.7,-3.7
CC(C)OC(=O)c1cccc(NC(=O)CSc2nnc(N)s2)c1,33.6,25.9,18.1,102.8*,36.6
CCC(C(=O)Nc1cc(C(=O)Nc2cc(C)ccn2)ccc1Cl)c1ccccc1 (configuration not stated),0.5,-8.9,-7.3,9.1,-20.9
Oc1cccc(/C=N/N(Cc2ccccc2)c2ccccc2)c1,-3.3,27.7,-8.3,·,-5.0
CCOc1ccc(N/C(=N/c2nc(C)cc(C)n2)NC(C)=O)cc1,2.6,8.3,2.9,8.6,4.3
